In ChEMBL document CHEMBL1126618, “Epoxysuccinyl dipeptides as selective inhibitors of cathepsin B” (J Med Chem, 1993):

How the values were obtained:
[1] = ratio of cathepsin B/papain
In short: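 Both enzymes were run in a continuous CbzPheArgMCA fluorescence assay in 50 mM phosphate, 200 mM NaCl, 5 mM EDTA and 10% acetonitrile. Recombinant rat cathepsin B was run at pH 6.0 with 0.5 mM DTT. Papain was run at pH 6.5. In each case kobs was followed until complete inactivation.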

[2] = species on record: Rattus norvegicus; assay: Second order rate constant for inactivation of rat cathepsin B; settings: in vitro
In short: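 Recombinant rat cathepsin B expressed in yeast, activated 15 min on ice in buffer containing 1 mM DTT. Continuous assay at pH 6.0: 50 mM phosphate, 200 mM NaCl, 5 mM EDTA, 10% v/v acetonitrile, 0.5 mM DTT. Substrate CbzPheArgMCA; fluorescence (ex 380, em 440 nm) followed until complete inactivation (typically 5–30 min) to obtain first-order kobs.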

[3] = molecular target: papain (Carica papaya) (UniProt P00784); assay: Second order rate constant for inactivation of papain; settings: in vitro

Compound	Ratio [1]	kinact/Ki [2]	kinact/Ki [3]
CCOC(=O)[C@H]1O[C@H]1C(=O)N[C@@H](CC(C)C)C(=O)N1CCC[C@H]1C(=O)O	18	13800 M⁻¹ s⁻¹	760 M⁻¹ s⁻¹
CC(C)CNC(=O)[C@H]1O[C@H]1C(=O)N[C@@H](CC(C)C)C(=O)N1CCC[C@H]1C(=O)O	93	52000 M⁻¹ s⁻¹	558 M⁻¹ s⁻¹
CC(C)C[C@H](NC(=O)[C@@H]1O[C@@H]1C(=O)O)C(=O)N1CCC[C@H]1C(=O)OCc1ccccc1	0.05	8700 M⁻¹ s⁻¹	176000 M⁻¹ s⁻¹
CCOC(=O)[C@H]1O[C@H]1C(=O)N[C@@H](CC(C)C)C(=O)N1CCC[C@H]1C(=O)OCc1ccccc1	0.3	30 M⁻¹ s⁻¹	110 M⁻¹ s⁻¹
CC(C)CNC(=O)[C@H]1O[C@H]1C(=O)N[C@@H](CC(C)C)C(=O)N1CCC[C@H]1C(=O)OCc1ccccc1	0.1	206 M⁻¹ s⁻¹	2070 M⁻¹ s⁻¹
CC(C)C[C@H](NC(=O)[C@@H]1O[C@@H]1C(=O)O)C(=O)N1CCC[C@H]1C(=O)O	0.07	2200 M⁻¹ s⁻¹	30000 M⁻¹ s⁻¹
